Screening results (PubChem BioAssay)
Hits are enriched below; roughly 2% of the tested compounds scored in any of these assays.
ARNT-TACC3 inh: disruptors of ARNT/TACC3 protein interaction, primary screen, biochemical, AlphaScreen, single concentration; AID 623870, 2012; Transforming acidic coiled-coil-containing protein 3 (Homo sapiens), Q9Y6A5; inhibition, % at 9.99 µM; AlphaScreen His-ARNT PAS-B/GST-TACC3 binding, luminescence; TACC3 fragment carries E629A point mutation; 390,000 compounds, 0.66% hits;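 active = mean inhibition of replicates at least 50% and at least half of replicates each reaching 50%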
HGIII-sPLA2 inh: human group III sPLA2 inhibitors, primary screen, biochemical, QFRET, BODIPY PC-A2 liposome substrate | inhibition, % at 12.2 µM | AID 743126, 2013 | QFRET BODIPY PC-A2 liposome hydrolysis, fluorescence | 370,000 compounds, 0.56% hits;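 active = inhibition above mean plus 3 SD of compounds lying within the high and low control bounds, cut at about 19% in these data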
XiGFP reactiv: activators of inactive X chromosome reactivation, primary screen, imaging, XiGFP fibroblasts, GFP high-content imaging, set 2 | AID 743238, 2013 | XiGFP mouse fibroblasts, % GFP-positive cells imaging, 3 d; cells co-treated with 5-aza-dC sensitizer; scaled so ellipticine positive control = 100% | 360,000 compounds, 0.055% hits | activation, % at 7.58 µM;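 active = mean normalized replicate activation at least 10% and every replicate at or above 10%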
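assay system = SV40-immortalized XiGFP fibroblast cells, line 68-5-11 | buffer or medium = DMEM plus 5-aza-dC sensitizer | doses = single-point pinned compound dosing | times = 3-day compound exposure, then 15 min fixation at room temperature | benchmarks = positive control ellipticine, 6 µM final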
NSD2 HMT inh: NSD2 histone methyltransferase inhibitors, primary screen, biochemical, AlphaScreen, single concentration, set 2. NSD2 peptide methylation, 120 min. 310,000 compounds, 0.54% hits. Histone-lysine N-methyltransferase NSD2 (Homo sapiens), O96028. AID 743445, 2014. inhibition, % at 12.5 µM; in the data active = inhibition above about 50%
SR-BI uptake up: activators of SR-BI mediated DiI-HDL uptake, primary screen, ldlA[mSR-BI] CHO cells, DiI fluorescence; 320,000 compounds, 0.096% hits; activation, % at 12.5 µM; AID 504775, 2011; 3 h; 100 = double the neutral-control signal;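 active = mean replicate activation of at least 60% and every replicate at or above 60%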
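Test system: SR-BI-overexpressing, LDLR-lacking CHO cells. Measured by: DiI fluorescence, bottom read. Medium: Ham's F12 with 0.5% BSA, HEPES 25 mM, pH 7.4. Timing: 3 h uptake period with compound, 37 °C.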
SR-BI DiI inh: inhibitors of SR-BI mediated HDL lipid uptake, primary screen, ldlA[mSR-BI] cells, fluorescence, single point | Scavenger receptor class B member 1 (Mus musculus), Q61009 | ldlA[mSR-BI] CHO cells, DiI-HDL uptake fluorescence, 3 h | inhibition, % at 12.5 µM | 320,000 compounds, 0.96% hits;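 active = mean replicate inhibition of at least 70% and a set share of replicates each scoring 70 or more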
Target sequence (Q61009 whole entry, looked up): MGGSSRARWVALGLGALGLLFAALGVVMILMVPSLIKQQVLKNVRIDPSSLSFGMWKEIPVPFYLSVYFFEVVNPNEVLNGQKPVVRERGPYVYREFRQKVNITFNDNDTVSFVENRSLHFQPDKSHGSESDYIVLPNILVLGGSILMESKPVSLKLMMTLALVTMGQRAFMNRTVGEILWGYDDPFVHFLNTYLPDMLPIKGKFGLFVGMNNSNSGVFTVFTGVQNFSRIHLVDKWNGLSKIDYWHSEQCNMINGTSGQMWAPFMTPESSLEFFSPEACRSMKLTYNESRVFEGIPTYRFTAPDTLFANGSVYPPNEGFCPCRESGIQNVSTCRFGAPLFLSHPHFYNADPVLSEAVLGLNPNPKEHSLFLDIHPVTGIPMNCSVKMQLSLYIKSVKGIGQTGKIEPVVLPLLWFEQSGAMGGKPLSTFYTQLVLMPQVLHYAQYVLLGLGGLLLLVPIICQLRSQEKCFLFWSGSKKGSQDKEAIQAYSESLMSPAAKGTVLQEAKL
Alpha artifact: AlphaScreen signal interference with preloaded methylated product, dose response, artefact control for NSD2 inhibitor project, biochemical, cherry-picked samples. shares compounds with NSD2 HMT inh. 1,500 compounds, 9.4% hits. AC35, µM (titrated, usually from 10 µM). AlphaScreen artifact counterscreen, preloaded methylated H4 peptide; call rule not given here
Large screens that a line does not name were inactive (follow-up assays come after a bar, where shown).

CC(Oc1cccc(Br)c1)C(=O)NNC(=O)c1ccccn1 (configuration not stated)	none (no result: ARNT-TACC3 inh, HGIII-sPLA2 inh, XiGFP reactiv)
CCOC(=O)c1c(C)oc2c1c(C=NCCC(=O)O)c(O)c1ccccc12	NSD2 HMT inh 164 | Alpha artifact inactive
C/C(CC(=O)Nc1ccccn1)=N\NC(=O)C(=O)Nc1cccc(Cl)c1C	NSD2 HMT inh 60 (no result: XiGFP reactiv) | Alpha artifact inactive
CCCCc1c(O)nc(SCC(=O)O)[nH]c1=O	none
C[C@H](CO)N1C[C@H](C)[C@@H](CN(C)C(=O)C2CC2)Oc2ncc(C#CC3CCCC3)cc2C1=O	none (no result: HGIII-sPLA2 inh, NSD2 HMT inh, SR-BI uptake up, SR-BI DiI inh)
CCN(CC)CCNC(=O)c1c(C)[nH]c(/C=C2\C(=O)Nc3ccc(F)cc32)c1C	NSD2 HMT inh 50 (no result: ARNT-TACC3 inh, HGIII-sPLA2 inh, XiGFP reactiv, SR-BI uptake up, SR-BI DiI inh) | Alpha artifact inactive
O=C(CN1CCN(c2ccccc2F)CC1)c1ccc(O)c(O)c1	NSD2 HMT inh 95 | Alpha artifact inactive
O=C1Nc2ccccc2/C1=N\N=C\c1ccc(O)c(O)c1	NSD2 HMT inh 119 | Alpha artifact 3µM
O=C(Nc1ccc(NC(=O)C2CCCCC2)nc1)c1ccccn1	none
Cc1noc(C)c1NC(=O)Nc1cccc2c1O[C@H](CN(C)Cc1ccc(Oc3ccccc3)cc1)[C@@H](C)CN([C@H](C)CO)C2=O	none (no result: HGIII-sPLA2 inh, NSD2 HMT inh, SR-BI uptake up, SR-BI DiI inh)
COc1ccc(NC(=S)NC(NC(=O)c2cccc(C)c2)C(Cl)(Cl)Cl)c([N+](=O)[O-])c1 (configuration not stated)	none (no result: XiGFP reactiv, NSD2 HMT inh)
O=C1CCC(=O)N1OCCCOc1ccc2c(c1)CCC2	none (no result: XiGFP reactiv)
CO[C@H]1CN(C)C(=O)c2cc(NC(=O)c3cnccn3)ccc2OC[C@@H](C)N(CCc2ccccc2)C[C@H]1C	none (no result: HGIII-sPLA2 inh, NSD2 HMT inh, SR-BI uptake up, SR-BI DiI inh)
CC(C)COC(=O)N(C)C[C@H]1OCc2ccccc2-c2ccccc2C(=O)N([C@H](C)CO)C[C@H]1C	none (no result: HGIII-sPLA2 inh, NSD2 HMT inh, SR-BI uptake up, SR-BI DiI inh)
Nc1nonc1C(=O)N/N=C/c1cc2c(cc1[N+](=O)[O-])OCO2	NSD2 HMT inh 112.8 | Alpha artifact inactive
Nc1c(N)c2ccccc2oc1=O	none (no result: XiGFP reactiv)
Cc1nc(-c2ccc(F)cc2)c(CC(=O)Nc2ccc(C)c(S(=O)(=O)N3CCOCC3)c2)s1	none
O=C(COC(=O)c1ncc(Cl)c(Cl)c1Cl)Nc1ccccc1OC(F)F	none
CC(=O)C1=C(C)OC2(O)c3ccccc3C(=O)C12O (configuration not stated)	NSD2 HMT inh 90 (no result: ARNT-TACC3 inh, SR-BI uptake up, SR-BI DiI inh) | Alpha artifact inactive
O=C(NNc1cc(N2CCOCC2)nc(N2CCOCC2)n1)c1ccc([N+](=O)[O-])cc1	NSD2 HMT inh 129 | Alpha artifact inactive
COc1ccc(-c2oc(NC(=O)c3ccc(C)cc3)c(C#N)c2-c2ccc(OC)cc2)cc1	none (no result: XiGFP reactiv)
CC1=NN(C(C#N)c2ccc(F)cc2)C(c2ccccc2)C1 (configuration not stated)	none
CN1C(=O)c2cc(NC(=O)c3cnccn3)ccc2OC[C@H]2O[C@H](CC(=O)NCC3CCCCC3)CC[C@@H]21	none (no result: HGIII-sPLA2 inh, NSD2 HMT inh, SR-BI uptake up, SR-BI DiI inh)
COc1ccc(C2Nc3cccc4cccc(c34)N2)cc1	none (no result: ARNT-TACC3 inh)
COc1ccc(-c2nnc(SCc3ccccc3F)o2)cc1OC	none (no result: XiGFP reactiv)
COc1cccc2c1C(=N)c1c(O)c3c(c(O)c1C2=O)CC(O)(C(C)=O)CC3OC1CC(N)C(O)C(C)O1 (configuration not stated)	ARNT-TACC3 inh 49, NSD2 HMT inh 56 (no result: HGIII-sPLA2 inh, XiGFP reactiv) | Alpha artifact 8.5µM
O=C(NC1(O)C(=O)c2ccccc2C1=O)c1c(Cl)cccc1Cl	NSD2 HMT inh 110.8 | Alpha artifact inactive
COc1ccc(Br)cc1/C=N/NC(=O)c1ccc2nc[nH]c2c1	none
O=C(NC1(O)C(=O)c2ccccc2C1=O)c1ccccc1	NSD2 HMT inh 109.6 (no result: XiGFP reactiv) | Alpha artifact inactive
CCOC(=O)CCCCC(=O)c1[nH]c(=O)[nH]c1CSc1nc2ccccc2[nH]1	NSD2 HMT inh 100 (no result: XiGFP reactiv) | Alpha artifact inactive
Cc1ccc(C2=NC(=O)/C(=C/c3cc(O)c(O)c(Br)c3)S2)cc1	NSD2 HMT inh 120 | Alpha artifact 8.2µM
COc1ccc(NC(=O)N(C)C[C@@H]2Oc3ccc(NC(=O)Nc4cccc5ccccc45)cc3C(=O)N([C@@H](C)CO)C[C@@H]2C)cc1	none (no result: HGIII-sPLA2 inh, NSD2 HMT inh, SR-BI uptake up, SR-BI DiI inh)
CCOc1ccc(/C=C(\C#N)C(=O)Nc2cccnc2)cc1	none
CCC(=O)Nc1ccc(C(=O)OCc2ccccc2Cl)cc1	none (no result: XiGFP reactiv)
FC(F)(F)c1ccc(N/N=C/c2cccnc2)nc1	NSD2 HMT inh 116 | Alpha artifact inactive
COc1ccccc1C(=O)Nc1cc(Cl)ccc1-n1cncn1	none
Cc1ccccc1NC(=O)CN1CCC(C(=O)c2ccc3c(c2)OCCO3)CC1	NSD2 HMT inh 56 | Alpha artifact inactive
C#CCN1CCc2onc(-c3ccccc3OC)c2C1=O	none (no result: ARNT-TACC3 inh, NSD2 HMT inh, SR-BI uptake up, SR-BI DiI inh)
CCCNC(=O)Nc1ccc2c(c1)OC[C@@H](C)N(C(=O)C1CCOCC1)C[C@H](C)[C@@H](OC)CN(C)C2=O	none (no result: HGIII-sPLA2 inh, NSD2 HMT inh, SR-BI uptake up, SR-BI DiI inh)
CC(=O)Nc1ccc(S(=O)(=O)NCCSCc2c(Cl)cccc2Cl)cc1	NSD2 HMT inh 123 (no result: XiGFP reactiv) | Alpha artifact inactive
Nc1nonc1-c1nc2ccccc2n1CC(=O)N/N=C/c1ccc(-c2ccccc2C(=O)O)o1	NSD2 HMT inh 62.7 | Alpha artifact inactive
COc1ccc(-c2cc(C(F)(F)F)nc(SCC(=O)NCCN3CCOCC3)n2)cc1OC	none (no result: XiGFP reactiv)
C/C(NCCc1ccccc1)=C1/CCOC1=O	NSD2 HMT inh 65 (no result: ARNT-TACC3 inh, SR-BI uptake up, SR-BI DiI inh) | Alpha artifact inactive
O=C(NCc1cn2ccccc2n1)C1CCC(=O)N(Cc2ccccc2F)C1 (configuration not stated)	none
CCCN1C[C@H](C)[C@H](OC)CN(C)C(=O)c2cc(NC(=O)CC)ccc2OC[C@@H]1C	none (no result: ARNT-TACC3 inh, HGIII-sPLA2 inh, NSD2 HMT inh, SR-BI uptake up, SR-BI DiI inh)
CC(C)c1ccc(S(=O)(=O)N2CCN(CC(=O)Nc3ccc(Cl)cc3F)CC2)cc1	NSD2 HMT inh 120 | Alpha artifact inactive
CC(=O)c1ccc(N2CCN(C(=O)[C@H](C)NC(=O)c3ccccc3Cl)CC2)cc1	NSD2 HMT inh 65 (no result: SR-BI uptake up, SR-BI DiI inh) | Alpha artifact inactive
CC(CS(=O)(=O)c1ccc2c(c1)NC(=O)CS2)C(=O)NCc1ccccc1Cl (configuration not stated)	NSD2 HMT inh 55 | Alpha artifact inactive
CC(Sc1nc(-c2ccccc2)cc(C(F)(F)F)n1)C(=O)N1CCCC1 (configuration not stated)	none (no result: NSD2 HMT inh)
